Test results: ChEMBL document CHEMBL4316593 (Eur J Med Chem, 2019)

How the values were obtained:
Type in all cases: cell-based
[1] = Inhibition of RTK/PI3K/AKT/mTOR signaling in human U87 cells assessed as up regulation of macrophage stimulating 1 receptor gene expression at cytotoxic IC50 measured after 48 hrs relative to control
[2] = Inhibition of RTK/PI3K/AKT/mTOR signaling in human U87 cells assessed as up regulation of QSOX2 gene expression at cytotoxic IC50 measured after 48 hrs relative to control; details: U-87MG ATCC
Method in brief: (§1)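 Cells were exposed for 48hrs at 37°C in humidified 5% CO₂ to the compound at its previously determined IC₅₀, with Cisplatin at its IC₅₀ and an untreated negative control alongside. Each condition was run in triplicate. RNA was isolated from all samples by the same protocol. Genes were called differentially expressed by DESeq2 at q-value < 0.05 and fold change > 1.5.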

[3] = Inhibition of RTK/PI3K/AKT/mTOR signaling in human U87 cells assessed as up regulation of IER3 gene expression at cytotoxic IC50 measured after 48 hrs relative to control; details: U-87MG ATCC; method in brief: as §1
[4] = Inhibition of RTK/PI3K/AKT/mTOR signaling in human U87 cells assessed as up regulation of ubiquitin-fold modifier conjugating enzyme 1 gene expression at cytotoxic IC50 measured after 48 hrs relative to control; details: U-87MG ATCC

CC(=O)C(=NNc1ccccc1C#N)C(C)=O
log2FC [1]: 0.723 | log2FC [2]: 0.599 | log2FC [3]: 0.384 | log2FC [4]: 0.669
